The subject of experiment [1] is Mus musculus. The experiment in a line: Antinociceptive activity in Albino mouse assessed as inhibition of acetic acid-induced abdominal constriction at 100 umol/kg, po treated 1 hr before acetic acid challenge relative to control. As to conditions: Abdomen. It counts as functional. In short, it runs like this: (§1)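 Albino mice of both sexes (18–23 g), dosed orally as a suspension in 5% arabic gum in saline. Acetic acid given ip 1 h later. Constrictions counted for 20 min, starting 10 min after injection. Expressed as % inhibition versus vehicle controls. Dose–response over 0.3–100 µmol/kg. Mean ± SEM of n animals; one-way ANOVA, Dunnett, P<0.01.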

The species named for experiment [2] is Oryctolagus cuniculus. Briefly: Inhibition of arachidonic acid-induced rabbit platelet aggregation by turbidimetric method. In kind it is functional. The gist of the method:
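Rabbits (2.5–3.0 kg) bled from the central ear artery into 3.8% trisodium citrate (9:1). PRP was spun at 1800 rpm and PPP at 3600 rpm, 10 min each at room temperature. PRP was stirred at 900 rpm at 37 °C, with compound or 0.5% DMSO vehicle added 5 min before arachidonic acid (200 µM in methods; 100 µM elsewhere). Read-out was percent of AA aggregation.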

Experiment [3] relates to Mus musculus. The experiment in a line: Antinociceptive activity in po treated Albino mouse assessed as inhibition of acetic acid-induced abdominal constriction treated 1 hr before acetic acid challenge. It counts as functional. To be noted: Abdomen. The gist of the method: as §1
For experiment [4], the system named is Mus musculus. The experiment in a line: Antinociceptive activity in Albino swiss mouse assessed as inhibition of formalin induced pain at 100 umol/kg, ip treated 1 hr before formalin challenge. It counts as functional, organism-based. In short, it runs like this:
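Albino Swiss mice of both sexes (18–25 g), fasted 8 h, dosed ip in 5% arabic gum. 60 min later, 20 µL of 2.5% formalin subplantar in one hind paw. Time spent licking or biting the paw scored at 0–5 min (neurogenic phase) and 15–30 min (inflammatory phase). Mean ± SEM, n=6–12; two-way ANOVA, Bonferroni.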

Experiment [5] concerns Mus musculus. Briefly: Analgesic activity in Swiss mouse assessed as response to thermal stimulation at 100 umol/kg, ip by Hot-plate test. It counts as functional, organism-based. In short, it runs like this:
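Swiss mice of both sexes, fasted 8 h, water ad libitum; dosed ip in 1% tween in saline. Placed on plate at 55 ± 0.1 °C; paw licking or withdrawal timed. Two control readings 30 min apart set baseline latency; cut-off three times control mean. Latency recorded every 30 min after dosing for 150 min. Mean ± SEM, n=7.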
(Hot-plate and tail-flick tests time the reaction to a heat stimulus.)

The test system of experiment [6] is Rattus norvegicus. Briefly: Analgesic activity in carrageenan-induced Wistar rat hyperalgesia model assessed as reduction in latency time at 100 umol/kg, ip treated 60 mins before carrageen challenge. In kind it is functional. On the set-up: scale not given: the % may be the effect or the level left. The gist of the method: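 Wistar rats, dosed ip in 1% tween 80 in saline. Carrageenan 1 mg/paw intraplantar in left paw, saline in right, 100 µL each. Left-paw withdrawal latency on 51 ± 0.1 °C plate at 0, 30, 60, 120, 180, 240 min; cut-off 20 s. Hyperalgesia taken as latency at time 0 minus later latency. Mean ± SEM, n=8–10; one-way ANOVA, Dunnett.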

Experiment [7] has as its system Rattus norvegicus. The experiment in a line: Antiinflammatory activity in Albino rat assessed as inhibition of carrageenan-induced paw edema at 10 umol/kg, ip. In kind it is functional. The gist of the method: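 Albino rats of both sexes (150–200 g), dosed as a suspension in 1% tween 80 in saline. 1 h later, 1% carrageenan (0.1 mg/paw) into one hind paw subplantar, saline into the other. Paw volumes by plethysmometer at 3 h; edema is the difference between the paws. Expressed as % inhibition versus vehicle controls.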

Experiment [8] concerns Rattus norvegicus. The experiment in a line: Antiinflammatory activity in Albino rat assessed as inhibition of carrageenan-induced paw edema at 100 umol/kg, ip. On the set-up: scale not given: the % may be the effect or the level left. Background: The carrageenan paw model is a standard test of acute inflammation.

Broadly, the inhibition in vivo is the change of the read-out against control, counted positive when it falls. Broadly, the ED50 is the dose at which the effect has come halfway, by size or by number of responders.

Activity calls are given as the source filed them.

Regarding `Cc1nc2cc3c(cc2c(=O)n1/N=C/c1ccco1)OCO3`, the inhibition in vivo at 100 µmol/kg in experiment [1] amounted to 16.9%. In experiment [2], the inhibition entry was “inactive”.
Turning to `C/C(=N\n1c(C)nc2cc3c(cc2c1=O)OCO3)c1cccs1`, in experiment [1], the inhibition in vivo at 100 µmol/kg came to 45.3%. Also, the ED50 in experiment [3] (read-out: ED50) came to 3.5 mg/kg. Moreover, in experiment [4], the inhibition result was “Active”. The result in experiment [5] was inactive. The Activity in experiment [6] is 50%. Also, the inhibition entry in experiment [7] and in experiment [2] was “inactive” each time.
With `Cc1nc2cc3c(cc2c(=O)n1/N=C/c1ccc(N(C)C)cc1)OCO3`, the inhibition in vivo at 100 µmol/kg in experiment [1] is 43%. For the same compound, in experiment [3], the ED50 is 5.4 µmol/kg. For the same compound, the inhibition entry in experiment [4] was “Active”. In addition, the result in experiment [5] was inactive. Further, the Activity in experiment [6] came to 50%. In addition, the inhibition result in experiment [7] and in experiment [2] was “inactive” each time.
With `Cc1nc2cc3c(cc2c(=O)n1/N=C/c1cccs1)OCO3`, the inhibition in vivo at 100 µmol/kg in experiment [1] turned out to be 10.7%. Further, the inhibition entry in experiment [2] is “inactive”.
The like results for `Cc1nc2cc3c(cc2c(=O)n1/N=C/c1ccsc1)OCO3` were, in that order, 34.7% and “inactive”.
The like results for `Cc1nc2cc3c(cc2c(=O)n1/N=C/c1ccncc1)OCO3` were, in that order, 38.5% and “inactive”.
Turning to `Cc1c(N(C)CS(=O)(=O)[O-])c(=O)n(-c2ccccc2)n1C.[Na+]` [DIPYRONE SODIUM], the inhibition in vivo at 100 µmol/kg in experiment [1] stood at 36%. Also, the ED50 in experiment [3] stood at 144 µmol/kg.
With `Cc1nc2cc3c(cc2c(=O)n1/N=C/c1ccccn1)OCO3`, in experiment [1], the inhibition in vivo at 100 µmol/kg is 18.5%. Also, the inhibition result in experiment [2] is “inactive”.
The like results for `Cc1nc2cc3c(cc2c(=O)n1/N=C/c1ccc(C(C)C)cc1)OCO3` were, in that order, 32.9% and “inactive”.
Take `COc1ccc2c(c1)c(CC(=O)O)c(C)n2C(=O)c1ccc(Cl)cc1` [INDOMETHACIN]: the Activity in experiment [8] was determined as 61%.
For `Cc1nc2cc3c(cc2c(=O)n1/N=C/c1ccccc1)OCO3`, the inhibition in vivo at 100 µmol/kg in experiment [1] came out at 17.6%. In addition, the inhibition result in experiment [2] is “inactive”.
Take `Cc1nc2cc3c(cc2c(=O)n1/N=C/c1cccnc1)OCO3`: the inhibition in vivo at 100 µmol/kg in experiment [1] was determined as 35.2%. Also, in experiment [2], the inhibition result was “inactive”.

For the origin of these results see ChEMBL document CHEMBL1152567, “Synthesis and analgesic profile of conformationally constrained N-acylhydrazone analogues: discovery of novel N-arylideneamino quinazolin-4(3H)-one compounds derived from natural safrole” (2009).
